From ChEMBL document CHEMBL1133478, “Discovery of potent cyclic pseudopeptide human tachykinin NK-2 receptor antagonists” (J Med Chem, 2000)
Bridge positions count the residues as written; N and C are the ends. Square brackets hold non-standard residues; d marks the D form. Peptide text beside a SMILES is read from it. * marks the point of attachment. NH(β-GlcNAc) = CC(=O)N[C@@H]1[C@@H](O)[C@H](O)[C@@H](CO)O[C@H]1N*; Dap = NC[C@H](N)C(=O)O

Tests used:
Substance-K receptor = target: T1, Substance-K receptor (Homo sapiens, UniProt P21452); assay: Binding affinity towards Tachykinin receptor 2
T1 sequence (P21452 whole entry): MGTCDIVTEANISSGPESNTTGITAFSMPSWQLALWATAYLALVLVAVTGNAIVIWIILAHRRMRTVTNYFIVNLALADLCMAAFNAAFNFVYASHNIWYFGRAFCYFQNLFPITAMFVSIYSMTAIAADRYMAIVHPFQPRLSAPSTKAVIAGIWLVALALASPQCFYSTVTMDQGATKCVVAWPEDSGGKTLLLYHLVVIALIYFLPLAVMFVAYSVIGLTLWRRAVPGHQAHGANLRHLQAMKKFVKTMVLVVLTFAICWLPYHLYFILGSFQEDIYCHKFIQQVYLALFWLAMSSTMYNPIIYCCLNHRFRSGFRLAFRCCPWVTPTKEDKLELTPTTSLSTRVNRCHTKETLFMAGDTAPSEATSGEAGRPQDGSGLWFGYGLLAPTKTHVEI
Method in brief: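 Competition binding at human NK-2 receptor expressed in CHO cells, radioligand [125I]NKA. pKi computed with EBDA then LIGAND; mean of 2–6 experiments, each run in duplicate.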

[1] = system: Substance-K receptor (Oryctolagus cuniculus); assay: In Vitro evaluation for the functional activity towards Tachykinin receptor 2
[2] = target: Substance-P receptor (Cavia porcellus) (UniProt P30547)
[3] = target: T2, Neuromedin-K receptor (Cavia porcellus) (UniProt P30098)
T2 sequence (whole entry): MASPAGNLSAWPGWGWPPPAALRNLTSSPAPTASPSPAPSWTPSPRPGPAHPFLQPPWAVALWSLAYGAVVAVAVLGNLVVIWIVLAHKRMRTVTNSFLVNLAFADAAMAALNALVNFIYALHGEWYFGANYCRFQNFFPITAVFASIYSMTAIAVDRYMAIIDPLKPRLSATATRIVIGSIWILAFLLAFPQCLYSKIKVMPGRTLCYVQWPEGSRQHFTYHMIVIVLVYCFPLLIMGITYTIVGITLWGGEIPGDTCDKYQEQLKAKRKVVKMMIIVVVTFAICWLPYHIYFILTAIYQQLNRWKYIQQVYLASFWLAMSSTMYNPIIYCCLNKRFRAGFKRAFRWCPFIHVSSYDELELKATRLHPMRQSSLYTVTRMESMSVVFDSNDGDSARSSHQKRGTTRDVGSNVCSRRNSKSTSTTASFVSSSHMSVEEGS

[4] = target: T3, Substance-K receptor (Cavia porcellus) (UniProt Q64077)
T3 sequence (whole entry): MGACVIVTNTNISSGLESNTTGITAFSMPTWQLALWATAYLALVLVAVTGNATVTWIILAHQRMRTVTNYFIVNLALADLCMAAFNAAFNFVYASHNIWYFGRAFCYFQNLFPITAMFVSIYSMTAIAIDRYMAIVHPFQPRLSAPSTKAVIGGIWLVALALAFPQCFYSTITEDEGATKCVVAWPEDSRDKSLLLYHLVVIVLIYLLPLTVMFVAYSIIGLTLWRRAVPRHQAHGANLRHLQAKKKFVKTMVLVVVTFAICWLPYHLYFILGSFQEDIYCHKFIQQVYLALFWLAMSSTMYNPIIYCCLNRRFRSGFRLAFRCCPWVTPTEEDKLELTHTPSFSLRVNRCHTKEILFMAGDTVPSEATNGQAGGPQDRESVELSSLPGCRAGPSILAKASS

Sequence of Substance-P receptor (Cavia porcellus) (P30547 whole entry): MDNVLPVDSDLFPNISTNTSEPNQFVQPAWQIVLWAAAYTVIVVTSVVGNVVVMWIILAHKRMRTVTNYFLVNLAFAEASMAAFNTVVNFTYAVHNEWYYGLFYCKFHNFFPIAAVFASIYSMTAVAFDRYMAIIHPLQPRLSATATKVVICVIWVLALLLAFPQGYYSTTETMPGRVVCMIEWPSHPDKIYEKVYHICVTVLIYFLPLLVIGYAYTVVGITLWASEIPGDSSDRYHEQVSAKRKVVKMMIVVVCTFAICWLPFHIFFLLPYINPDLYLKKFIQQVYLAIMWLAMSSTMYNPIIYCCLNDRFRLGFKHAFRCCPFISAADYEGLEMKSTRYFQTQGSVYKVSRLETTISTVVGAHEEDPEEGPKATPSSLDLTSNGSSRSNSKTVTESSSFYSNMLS

Row | Structure (SMILES) | Ki (Substance-K receptor) [nM] | pKb [1] | pKB [2] | pKB [3] | pKB [4]
1 | O=C1CCC(=O)N[C@@H](Cc2c[nH]c3ccccc23)C(=O)N[C@@H](Cc2ccccc2)C(=O)N[C@H](CCc2ccccc2)CN1 | 10 | 6.5 |  |  | 
2 | O=C1CC(Cc2ccccc2)C(=O)NCCNC(=O)[C@H](Cc2ccccc2)NC(=O)[C@H](Cc2c[nH]c3ccccc23)N1 (mixture of isomers) | 794 | 6.1 |  |  | 
3 | O=C1CC(Cc2ccccc2)C(=O)N[C@@H](Cc2c[nH]c3ccccc23)C(=O)N[C@@H](Cc2ccccc2)C(=O)NCCN1 (mixture of isomers) | 631 | 5.7 |  |  | 
4 | O=C1CCC(=O)N[C@@H](Cc2c[nH]c3ccccc23)C(=O)N[C@@H](Cc2ccccc2)C(=O)N[C@H](CC2CCCCC2)CN1 | 316 | 6.5 |  |  | 
5 | CSCC[C@@H]1NC(=O)[C@H](CC(C)C)NC(=O)[C@@H]2CNC(=O)C[C@H](NC1=O)C(=O)N[C@@H](Cc1c[nH]c3ccccc13)C(=O)N[C@@H](Cc1ccccc1)C(=O)N2 (cyclo(DWF[Dap]LM); lactam 1-4) | 0.631 | 8.1 |  |  | 
6 | CC(=O)N[C@@H]1[C@@H](O)[C@H](O)[C@@H](CO)O[C@H]1NC(=O)C[C@@H]1NC(=O)[C@H](CC(C)C)NC(=O)[C@@H]2CNC(=O)C[C@H](NC1=O)C(=O)N[C@@H](Cc1c[nH]c3ccccc13)C(=O)N[C@@H](Cc1ccccc1)C(=O)N2 (cyclo(D(NH(β-GlcNAc))DWF[Dap]L); lactam 2-5) | 2.51 |  |  |  | 
7 | O=C1CCC(=O)N[C@@H](Cc2c[nH]c3ccccc23)C(=O)N[C@@H](Cc2ccccc2)C(=O)NCCN1 | 1260 | 6.3 |  |  | 

Other lines, results leading:

Row | Ki (Substance-K receptor) [nM] | pKb [1] | pKB [2] | pKB [3] | pKB [4] | Structure (SMILES)
8 | 20 | 7.1 |  |  |  | O=C1CCC(=O)N[C@@H](Cc2c[nH]c3ccccc23)C(=O)N[C@@H](Cc2ccccc2)C(=O)N[C@H](Cc2ccc(C(F)(F)F)cc2)CN1
9 | 1260 | 5.4 |  |  |  | O=C1CCC(=O)N[C@H](Cc2ccccc2)CNC(=O)[C@H](Cc2ccccc2)NC(=O)C(Cc2c[nH]c3ccccc23)N1 (single isomer, unassigned)
10 | 10 | 7.1 |  |  |  | COc1ccc(CC2CNC(=O)CCC(=O)N[C@@H](Cc3c[nH]c4ccccc34)C(=O)N[C@@H](Cc3ccccc3)C(=O)N2)cc1 (some centres not stated)
11 | 2 |  | 5.7 | 6.1 | 7.8 | O=C1CCC(=O)NC(Cc2c[nH]c3ccccc23)C(=O)N[C@@H](Cc2ccccc2)C(=O)N[C@H](Cc2ccccc2)CN1 (single isomer, unassigned)
12 | 0.1 | 8.1 |  |  |  | O=C1CCC(=O)N[C@@H](Cc2c[nH]c3ccccc23)C(=O)N[C@@H](Cc2ccccc2)C(=O)N[C@H](Cc2ccc(Cl)c(Cl)c2)CN1
13 | 1260 |  |  |  |  | O=C1CCC(=O)N[C@@H](Cc2c[nH]c3ccccc23)C(=O)N[C@@H](Cc2ccccc2)C(=O)NC(Cc2ccccc2)CN1 (some centres not stated)
14 | 7.94 | 7 |  |  |  | O=C1CCC(=O)N[C@@H](Cc2c[nH]c3ccccc23)C(=O)N[C@@H](Cc2ccccc2)C(=O)N[C@H](Cc2ccc3ccccc3c2)CN1
15 | 1.58 | 7.8 |  |  |  | O=C1CCC(=O)N[C@@H](Cc2c[nH]c3ccccc23)C(=O)N[C@@H](Cc2ccccc2)C(=O)N[C@H](Cc2ccc(F)c(F)c2)CN1
16 | 1260 | 5.5 |  |  |  | O=C1CCC(=O)N[C@@H](Cc2c[nH]c3ccccc23)C(=O)N[C@@H](Cc2ccccc2)C(=O)NC[C@H](Cc2ccccc2)N1
